Results: ChEMBL document CHEMBL1122138, “Fluorinated retinoic acids and their analogues. 3. Synthesis and biological activity of aromatic 6-fluoro analogues” (1982)

Tests used:
Type in all cases: functional
[1] = organism: Mus musculus; assay: Hypervitaminosis A dose, a measure of toxicity, in mice was determined
In short: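 Mice received retinoid suspended in water with 0.1% carboxymethylcellulose and 0.01% Triton X-100. Dosing was ip daily Mon–Fri in week 1 and Mon–Thu in week 2. Symptoms were scored one day after the last injection: weight loss, skin redness/scaling, hair loss, nose/mouth mucosal changes, bone fractures. The value is the lowest daily dose at which 2 of 3 mice show one or more symptoms.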

[2] = test system: Mus musculus; assay: Antipapilloma activity was measured in mice as percentage effect by ip administration at the dose of 10 mg/kg/day.; settings: route intraperitoneal
[3] = test system: Mus musculus; assay: Antipapilloma activity was measured in mice as percentage effect by ip administration at the dose of 20 mg/kg/day.; settings: route intraperitoneal
[4] = test system: Mus musculus; assay: Antipapilloma activity was measured in mice as percentage effect by ip administration at the dose of 40 mg/kg/day.; settings: route intraperitoneal
[5] = test system: Mus musculus; assay: Antipapilloma activity was measured in mice as percentage effect by ip administration at the dose of 5 mg/kg/day.; settings: route intraperitoneal
[6] = test system: Mus musculus; assay: Antipapilloma activity was measured in mice as percentage effect by ip administration at the dose of 80 mg/kg/day.; settings: route intraperitoneal

Row | SMILES | Dose [1] [mg/kg] | Effect [2] [%] | Effect [3] [%] | Effect [4] [%] | Effect [5] [%] | Effect [6] [%]
1 | COC(=O)/C=C(C)/C=C/C(F)=C(C)/C=C/c1c(C)cc(OC)c(C)c1C | 50 | -35 | -60 | -79 | -28 | 
2 | COC(=O)/C=C(C)/C=C/C(F)=C(C)/C=C/c1c(Cl)cc(OC)c(C)c1C | 200 |  |  | -41 |  | 
3 | COC(=O)/C=C(C)/C=C/C(F)=C(C)/C=C/c1c(Cl)cc(OC)c(C)c1Cl | 200 |  |  |  |  | -64
4 | COC(=O)/C=C(C)/C=C/C(F)=C(C)/C=C/c1c(Cl)cc(OC)c(Cl)c1Cl | >200 |  |  |  |  | -58
5 | COC(=O)/C=C(C)/C=C/C(F)=C(C)/C=C/c1c(C)cc(OC)c(C)c1Cl | 50 |  | -56 |  |  | 
6 | COC(=O)/C=C(C)/C=C/C(F)=C(C)/C=C/c1c(C)cc(C)c(Cl)c1C | 200 |  |  |  |  | -48
